Measured values of several laboratories.
Protocols differ between the studies behind these lines.
HTR2A: 5-hydroxytryptamine receptor 2A (HTR2A, Homo sapiens, UniProt P28223)
CNR1: Cannabinoid receptor 1 (CNR1, Homo sapiens, UniProt P21554)
SRD5A1: 3-oxo-5-alpha-steroid 4-dehydrogenase 1 (SRD5A1, Homo sapiens, UniProt P18405)

| Compound | target | test | test system | setting | inhibition [%] |
| --- | --- | --- | --- | --- | --- |
| COc1cc2c3c(c1OC)-c1c(OC)ccc(NC(C)=O)c1CC3N(C)CC2 (stereo not drawn) | HTR2A | ligand displacement, radioligand | – | 10 µM | 9 |
| CCN1/C(=C/C(C)=O)Sc2ccc(F)cc21 | CNR1 | ligand displacement, radioligand | – | 10 µM | 0 |
| Cc1cc(F)cc2c(CCC(=O)N[C@@H]3C(=O)NC[C@H]3O)c(-c3ccc(F)cc3)[nH]c12 | Endothelin-1 receptor (EDNRA, Homo sapiens, UniProt P25101) | cell-free assay | – | 10 µM | -19 |
| COC(=O)C=Cc1ccc(OC(C)=O)c(OC)c1 | SRD5A1 | enzyme activity in cells, inhibitor | HaCaT | 50 µM | 26.4 |
| NC/C(=C\F)COc1cccc(Cn2c(=S)[nH]c(=O)c3[nH]cnc32)c1 | CNR1 | ligand displacement, radioligand | – | 10 µM | < 50 |
| COC(=O)C=Cc1ccc(OC)c(OC)c1 | SRD5A1 | enzyme activity in cells, inhibitor | HaCaT | 50 µM | 26.1 |
| COc1cc2c3c(c1OC)-c1c(OC)ccc(N4CCOCC4)c1CC3N(C)CC2 (stereo not drawn) | HTR2A | ligand displacement, radioligand | – | 10 µM | 49 |
| COC(=O)C=Cc1ccc(OC(C)=O)c(OC(C)=O)c1 | SRD5A1 | enzyme activity in cells, inhibitor | HaCaT | 50 µM | 25.1 |
| Cc1cc(O)c(-c2ccc([C@@H](C)CN(C)C)cc2)c2c1[nH]c(=O)c1sccc12 | Serine/threonine-protein kinase A-Raf (ARAF, Homo sapiens, UniProt P10398) | enzyme activity, inhibitor | – | 0.1 µM, lysate | -26 |
